Data taken from ChEMBL document CHEMBL1177787, “In vitro and in vivo antimalarial evaluation of semi-synthetic derivatives of gomphostenin” (Bioorg Med Chem Lett, 2010).

Assays:
Plasmodium falciparum [1] = assay: Antiplasmodial activity against chloroquine-sensitive Plasmodium falciparum MRC2 infected in human erythrocytes after 24 hrs by Giemsa staining; assay type: functional, organism-based; conditions: MRC2, 24 h
Summary of the method: (§1)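 Parasites grown in human B(+) erythrocytes in RPMI-1640 with 25 mM HEPES, 10% human AB(+) serum, 0.2% sodium bicarbonate, 5% CO2. Ring-stage cultures synchronized, parasitemia set to 1–1.5% with fresh RBC. Twofold serial dilutions (ethanol stock, final ethanol ≤0.5%), duplicate wells, 37 °C for 24 h. Giemsa smears: schizonts per 100 asexual parasites; inhibition = (1 − Nt/Nc) × 100; IC50 derived.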

Plasmodium falciparum [2] = assay: Antiplasmodial activity against chloroquine-resistant Plasmodium falciparum RKL9 after 24 hrs by Giemsa staining; assay type: functional, organism-based; conditions: RKL9, 24 h; summary of the method: as §1
Plasmodium berghei [3] = assay: Antimalarial activity against chloroquine-sensitive Plasmodium berghei ANKA infected in Swiss mice (Mus musculus) assessed as parasitaemia at 50 mg/kg, perorally for 4 days measured on day 5; assay type: functional; conditions: route oral
Summary of the method: (§2)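 Four-day suppressive test: Swiss albino mice inoculated i.p. on day 0 with 0.2 ml infected blood carrying about 1 × 10⁷ P. berghei ANKA parasitized RBC. Compounds suspended in saline with 0.5% Tween-80 and given orally from shortly after inoculation, day 0–3. Groups of five mice; the vehicle group was the negative control. Tail-blood thin films were read on day 4 (fifth day), counting parasitized cells per 600 erythrocytes.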

Plasmodium berghei [4] = assay: Antimalarial activity against chloroquine-sensitive Plasmodium berghei ANKA infected in Swiss mice (Mus musculus) assessed as suppression of parasitaemia at 150 mg/kg, perorally for 4 days measured on day 5 relative to control; assay type: functional; conditions: route oral; summary of the method: as §2
Plasmodium berghei [5] = assay: Antimalarial activity against chloroquine-sensitive Plasmodium berghei ANKA infected in Swiss mice (Mus musculus) assessed as parasitaemia at 100 mg/kg, perorally for 4 days measured on day 5; assay type: functional; conditions: route oral; summary of the method: as §2
Plasmodium berghei [6] = assay: Antimalarial activity against chloroquine-sensitive Plasmodium berghei ANKA infected in Swiss mice (Mus musculus) assessed as parasitaemia at 150 mg/kg, perorally for 4 days measured on day 5; assay type: functional; conditions: route oral; summary of the method: as §2
Plasmodium berghei [7] = assay: Antimalarial activity against chloroquine-sensitive Plasmodium berghei ANKA infected in Swiss mice (Mus musculus) assessed as suppression of parasitaemia at 50 mg/kg, perorally for 4 days measured on day 5 relative to control; assay type: functional; conditions: route oral; summary of the method: as §2
Plasmodium berghei [8] = assay: Antimalarial activity against chloroquine-sensitive Plasmodium berghei ANKA infected in Swiss mice (Mus musculus) assessed as suppression of parasitaemia at 100 mg/kg, perorally for 4 days measured on day 5 relative to control; assay type: functional; conditions: route oral; summary of the method: as §2
Plasmodium berghei [9] = assay: Antimalarial activity against chloroquine-sensitive Plasmodium berghei ANKA infected in Swiss mice (Mus musculus) assessed as suppression of parasitaemia at 5 mg/kg, perorally for 4 days measured on day 5 relative to control; assay type: functional; conditions: route oral; summary of the method: as §2
Plasmodium berghei [10] = assay: Antimalarial activity against chloroquine-sensitive Plasmodium berghei ANKA infected in Swiss mice (Mus musculus) assessed as parasitaemia at 5 mg/kg, perorally for 4 days measured on day 5; assay type: functional; conditions: route oral; summary of the method: as §2

CC1=CC(=O)C[C@H]2[C@](C)(CCC3=CCOC3=O)[C@H](COC(=O)OCc3ccccc3)CC[C@]12C
IC50 (Plasmodium falciparum [1]): 42.2 µM | IC50 (Plasmodium falciparum [2]): 43.9 µM

CC1=CC(=O)C[C@H]2[C@](C)(CCC3=CCOC3=O)[C@H](COS(C)(=O)=O)CC[C@]12C
IC50 (Plasmodium falciparum [1]): 69.9 µM | IC50 (Plasmodium falciparum [2]): 73.3 µM

COc1ccc(COC(=O)OC[C@@H]2CC[C@]3(C)C(C)=CC(=O)C[C@H]3[C@]2(C)CCC2=CCOC2=O)cc1
IC50 (Plasmodium falciparum [1]): 37.6 µM | IC50 (Plasmodium falciparum [2]): 47.7 µM

CC1=CC(=O)C[C@H]2[C@](C)(CCC3=CCOC3=O)[C@H](COS(=O)(=O)c3ccc(C)cc3)CC[C@]12C
IC50 (Plasmodium falciparum [1]): 26.1 µM | IC50 (Plasmodium falciparum [2]): 45.8 µM

CC1=CC(=O)C[C@H]2[C@](C)(CCC3=CCOC3=O)[C@H](COCc3ccc(F)cc3)CC[C@]12C
Activity (Plasmodium berghei [3]): 26.4% | inhibition in vivo at 150 mg/kg (Plasmodium berghei [4]): 69.4% | IC50 (Plasmodium falciparum [1]): 8.3 µM | IC50 (Plasmodium falciparum [2]): 8.1 µM | Activity (Plasmodium berghei [5]): 22.3% | Activity (Plasmodium berghei [6]): 10.3% | inhibition in vivo at 50 mg/kg (Plasmodium berghei [7]): 21.7% | inhibition in vivo at 100 mg/kg (Plasmodium berghei [8]): 33.2%

COC[C@@H]1CC[C@]2(C)C(C)=CC(=O)C[C@H]2[C@]1(C)CCC1=CCOC1=O
IC50 (Plasmodium falciparum [1]): 94.4 µM | IC50 (Plasmodium falciparum [2]): 88.9 µM

CC1=CC(=O)C[C@H]2[C@](C)(CCC3=CCOC3=O)[C@H](COCc3ccc(Cl)cc3)CC[C@]12C
IC50 (Plasmodium falciparum [1]): 14 µM | IC50 (Plasmodium falciparum [2]): 18.8 µM

CCN(CC)CCCC(C)Nc1ccnc2cc(Cl)ccc12.O=P(O)(O)O.O=P(O)(O)O (configuration not stated) [CHLOROQUINE PHOSPHATE]
inhibition in vivo at 5 mg/kg (Plasmodium berghei [9]): 96.8% | Activity (Plasmodium berghei [10]): 1.07%

CC1=CC(=O)C[C@H]2[C@](C)(CCC3=CCOC3=O)[C@H](COC(=O)C(C)(C)C)CC[C@]12C
IC50 (Plasmodium falciparum [1]): 78.5 µM | IC50 (Plasmodium falciparum [2]): 84.9 µM

CC1=CC(=O)C[C@H]2[C@](C)(CCC3=CCOC3=O)[C@H](COCc3ccc(C(F)(F)F)cc3)CC[C@]12C
Activity (Plasmodium berghei [3]): 17.5% | inhibition in vivo at 150 mg/kg (Plasmodium berghei [4]): 65.9% | IC50 (Plasmodium falciparum [1]): 4.8 µM | IC50 (Plasmodium falciparum [2]): 4.4 µM | Activity (Plasmodium berghei [5]): 12.4% | Activity (Plasmodium berghei [6]): 11.5% | inhibition in vivo at 50 mg/kg (Plasmodium berghei [7]): 48.4% | inhibition in vivo at 100 mg/kg (Plasmodium berghei [8]): 63.2%
